According to ChEMBL document CHEMBL2163278, “α-Substituted β-oxa isosteres of fosmidomycin: synthesis and biological evaluation” (J Med Chem, 2012):

Assays:
Plasmodium falciparum [1] = experiment: Antiplasmodial activity against chloroquine-sensitive Plasmodium falciparum 3D7 incubated for 3 days by HRP2 detection based ELISA method; format: functional, organism-based; details: 3D7, 72 h
How it was run: (§1)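 P. falciparum in continuous in vitro culture, growth inhibition assay. Each compound was tested in 12 serial dilutions, in duplicate. IC50 is the mean of at least two independent experiments.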

[2] = Inhibition of recombinant Plasmodium falciparum recombinant IspC using […]1-Deoxy-D-xylulose 5-phosphate substrate by photometric assay
How it was run: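 Enzyme IC50 from nonlinear regression of inhibition data; mean ± SD from nine or more data points.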

Plasmodium falciparum [3] = experiment: Antiplasmodial activity against chloroquine-resistant Plasmodium falciparum Dd2 incubated for 3 days by HRP2 detection based ELISA method; format: functional, organism-based; details: Dd2, 72 h; how it was run: as §1

## Cc1ccc(C(OCC(=O)NO)P(=O)(O)O)cc1 (stereo not given)
Plasmodium falciparum [1]
  IC50: > 50000 nM
[2]
  IC50: 1800 nM

## CN(O)C(=O)COC(c1ccc(F)c(F)c1)P(=O)(OCOC(=O)C(C)(C)C)OCOC(=O)C(C)(C)C (stereo not given)
Plasmodium falciparum [1]
  IC50: 13 nM
Plasmodium falciparum [3]
  IC50: 22 nM

## CCOC(=O)ON(C)C(=O)COC(c1ccc(F)c(F)c1)P(=O)(OCOC(=O)C(C)(C)C)OCOC(=O)C(C)(C)C (stereo not given)
Plasmodium falciparum [1]
  IC50: 23 nM
Plasmodium falciparum [3]
  IC50: 19 nM

## CCNC(=O)ON(C)C(=O)COC(c1ccc(F)c(F)c1)P(=O)(OCOC(=O)C(C)(C)C)OCOC(=O)C(C)(C)C (stereo not given)
Plasmodium falciparum [1]
  IC50: 31 nM
Plasmodium falciparum [3]
  IC50: 22 nM

## CN(O)C(=O)CCC(c1ccccc1)P(=O)(O)O (stereo not given)
[2]
  IC50: 3.1 nM

## Cc1ccc(C(CCC(=O)N(C)O)P(=O)(O)O)cc1 (stereo not given)
[2]
  IC50: 14 nM

## CN(O)C(=O)COC(c1ccccc1)P(=O)(O)O (stereo not given)
Plasmodium falciparum [1]
  IC50: 1200 nM
Plasmodium falciparum [3]
  IC50: 700 nM
[2]
  IC50: 37 nM

## CN(O)C(=O)COC(c1cccc2ccccc12)P(=O)(O)O (stereo not given)
Plasmodium falciparum [1]
  IC50: 520 nM
Plasmodium falciparum [3]
  IC50: 350 nM
[2]
  IC50: 39 nM

## CN(O)C(=O)COC(c1ccc(F)cc1)P(=O)(O)O (stereo not given)
Plasmodium falciparum [1]
  IC50: 480 nM
Plasmodium falciparum [3]
  IC50: 350 nM
[2]
  IC50: 27 nM

## CN(O)C(=O)COC(c1ccc(F)cc1F)P(=O)(O)O (stereo not given)
Plasmodium falciparum [1]
  IC50: 1300 nM
Plasmodium falciparum [3]
  IC50: 1200 nM
[2]
  IC50: 65 nM

## CN(O)C(=O)COC(c1ccc(F)c(F)c1)P(=O)(O)O (stereo not given)
Plasmodium falciparum [1]
  IC50: 540 nM
Plasmodium falciparum [3]
  IC50: 130 nM
[2]
  IC50: 12 nM

## CN(O)C(=O)COC(c1ccc(Cl)c(Cl)c1)P(=O)(O)O (stereo not given)
Plasmodium falciparum [1]
  IC50: 240 nM
Plasmodium falciparum [3]
  IC50: 140 nM
[2]
  IC50: 14 nM

## Cc1ccc(C(OCC(=O)N(C)O)P(=O)(O)O)cc1 (stereo not given)
Plasmodium falciparum [1]
  IC50: 180 nM
Plasmodium falciparum [3]
  IC50: 190 nM
[2]
  IC50: 25 nM

## CCN(O)C(=O)COC(c1ccccc1)P(=O)(O)O (stereo not given)
Plasmodium falciparum [1]
  IC50: 8100 nM
Plasmodium falciparum [3]
  IC50: 3800 nM
[2]
  IC50: 210 nM

## O=C(COC(c1ccccc1)P(=O)(O)O)NO (stereo not given)
Plasmodium falciparum [1]
  IC50: > 50000 nM
[2]
  IC50: 1500 nM

## O=C(COC(c1ccc(F)cc1F)P(=O)(O)O)NO (stereo not given)
Plasmodium falciparum [1]
  IC50: > 50000 nM
[2]
  IC50: 1700 nM

## O=CN(O)CCCP(=O)(O)O [FOSMIDOMYCIN SODIUM]
Plasmodium falciparum [1]
  IC50: 880 nM
Plasmodium falciparum [3]
  IC50: 810 nM
